Test results from ChEMBL document CHEMBL3600382, “A-ring substituted 17β-arylsulfonamides of 17β-aminoestra-1,3,5(10)-trien-3-ol as highly potent reversible inhibitors of steroid sulfatase” (Bioorg Med Chem, 2015).

What was measured:
Steryl-sulfatase [1] = target: T1, Steryl-sulfatase (Homo sapiens, UniProt P08842); assay: Reversible inhibition of STS (unknown origin) using 4-MUS as substrate measured over 10 mins by fluorescence assay; conditions: read-out: Ki(app)
T1 sequence (P08842 whole entry): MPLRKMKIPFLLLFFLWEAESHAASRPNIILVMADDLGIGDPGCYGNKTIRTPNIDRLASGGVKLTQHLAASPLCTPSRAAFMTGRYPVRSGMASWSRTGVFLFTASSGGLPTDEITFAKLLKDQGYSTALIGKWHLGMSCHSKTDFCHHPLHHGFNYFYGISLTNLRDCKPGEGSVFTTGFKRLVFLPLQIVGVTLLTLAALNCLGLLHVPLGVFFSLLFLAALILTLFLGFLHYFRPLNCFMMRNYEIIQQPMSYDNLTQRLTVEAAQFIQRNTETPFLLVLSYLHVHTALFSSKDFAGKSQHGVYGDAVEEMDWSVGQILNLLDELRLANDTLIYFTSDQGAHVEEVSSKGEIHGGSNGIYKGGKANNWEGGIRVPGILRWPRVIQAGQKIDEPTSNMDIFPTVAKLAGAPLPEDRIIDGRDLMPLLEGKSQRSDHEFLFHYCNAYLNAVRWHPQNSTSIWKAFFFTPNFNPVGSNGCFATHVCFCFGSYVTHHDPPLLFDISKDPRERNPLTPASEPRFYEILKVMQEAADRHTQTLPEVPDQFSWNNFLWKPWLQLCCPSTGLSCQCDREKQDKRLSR
Summary of the method: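 Purified STS at 10 nM final with 200 µM 4-MUS in 0.1 M Tris-HCl pH 7.0 (enzyme stock contained Triton X-100). Eleven inhibitor levels, 5 nM–5 µM, were added from DMSO/buffer. 4-Methylumbelliferone fluorescence (ex 360, em 460 nm) was followed for 10 min at 24 °C, in quadruplicate, with no-enzyme controls. Vi/V0 initial rates were fitted for IC50. K_i^app was the IC50-vs-[E]T intercept at 10–80 nM STS.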

KM12 = assay: Cytotoxicity against human KM12 cells; format: functional
[2] = Cytotoxicity against human EKVX cells; format: functional
IGROV-1 = assay: Cytotoxicity against human IGROV1 cells; format: functional
T47D = assay: Cytotoxicity against human T47D cells; format: functional
SK-MEL-5 = assay: Cytotoxicity against human SK-MEL-5 cells; format: functional
A549 = assay: Cytotoxicity against human A549 cells; format: functional
[3] = Cytotoxicity against human NCI-ADR-RES cells; format: functional
HCC 2998 = assay: Cytotoxicity against human HCC2998 cells; format: functional
NCI-H23 = assay: Cytotoxicity against human NCI-H23 cells; format: functional
SK-MEL-2 = assay: Cytotoxicity against human SK-MEL-2 cells; format: functional
TK-10 = assay: Cytotoxicity against human TK10 cells; format: functional
BT-549 = assay: Cytotoxicity against human BT549 cells; format: functional
NCI-H226 = assay: Cytotoxicity against human NCI-H226 cells; format: functional
UACC-62 = assay: Cytotoxicity against human UACC62 cells; format: functional
LOX IMVI = assay: Cytotoxicity against human LOXIMVI cells; format: functional
SNB-75 = assay: Cytotoxicity against human SNB75 cells; format: functional
SR = assay: Cytotoxicity against human SR cells; format: functional
RXF 393 = assay: Cytotoxicity against human RXF393 cells; format: functional
U-251 = assay: Cytotoxicity against human U251 cells; format: functional
SK-OV-3 = assay: Cytotoxicity against human SKOV3 cells; format: functional
HT-29 = assay: Cytotoxicity against human HT-29 cells; format: functional
OVCAR-5 = assay: Cytotoxicity against human OVCAR5 cells; format: functional
MCF7 = assay: Cytotoxicity against human MCF7 cells; format: functional
OVCAR-8 = assay: Cytotoxicity against human OVCAR8 cells; format: functional
MDA-MB-468 = assay: Cytotoxicity against human MDA-MB-468 cells; format: functional
MOLT-4 = assay: Cytotoxicity against human MOLT4 cells; format: functional
CCRF-CEM = assay: Cytotoxicity against human CCRF-CEM cells; format: functional
UACC-257 = assay: Cytotoxicity against human UACC257 cells; format: functional
HOP-92 = assay: Cytotoxicity against human HOP92 cells; format: functional
MDA-MB-231 = assay: Cytotoxicity against human MDA-MB-231 cells; format: functional
HL-60(TB) = assay: Cytotoxicity against human HL-60(TB) cells; format: functional
SF-539 = assay: Cytotoxicity against human SF539 cells; format: functional
SF-295 = assay: Cytotoxicity against human SF295 cells; format: functional
M14 = assay: Cytotoxicity against human M14 cells; format: functional
MDA-MB-435 = assay: Cytotoxicity against human MDA-MB-435 cells; format: functional
COLO 205 = assay: Cytotoxicity against human COLO205 cells; format: functional
OVCAR-3 = assay: Cytotoxicity against human OVCAR3 cells; format: functional
NCI-H460 = assay: Cytotoxicity against human NCI-H460 cells; format: functional
ACHN = assay: Cytotoxicity against human ACHN cells; format: functional
SN12C = assay: Cytotoxicity against human SN12C cells; format: functional
CAKI-1 = assay: Cytotoxicity against human Caki1 cells; format: functional
SW-620 = assay: Cytotoxicity against human SW620 cells; format: functional
PC-3 = assay: Cytotoxicity against human PC3 cells; format: functional
RPMI-8226 = assay: Cytotoxicity against human RPMI8226 cells; format: functional
A498 = assay: Cytotoxicity against human A498 cells; format: functional
SF-268 = assay: Cytotoxicity against human SF268 cells; format: functional
786-0 = assay: Cytotoxicity against human 786-0 cells; format: functional
[4] = Cytotoxicity against human Hs578T cells; format: functional; conditions: Hs-578T
Steryl-sulfatase [5] = target: T1, Steryl-sulfatase; assay: Inhibition of STS (unknown origin) using 4-MUS as substrate measured over 10 mins by fluorescence assay
Summary of the method: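 Purified STS (10 nM final) in 0.1 M Tris-HCl pH 7.0 containing Triton X-100, 4-MUS 200 µM final, and inhibitor at eleven concentrations (5 nM–5 µM). Ex 360/em 460 fluorescence read over 10 min at 24 °C, in quadruplicate, with no-enzyme controls. Vi/V0 from initial rates fit to a slope-factor equation. For tight binders, Ki app is the y-intercept of IC50 vs [E] (10–80 nM).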

C[C@]12CC[C@@H]3c4ccc(O)c([N+](=O)[O-])c4CC[C@H]3[C@@H]1CC[C@@H]2NS(=O)(=O)c1ccc(-c2ccccc2)cc1
Ki (Steryl-sulfatase [1]): 0.001 µM

C[C@]12CC[C@@H]3c4ccc(O)cc4CC[C@H]3[C@@H]1CC[C@@H]2NS(=O)(=O)c1cccc(Br)c1
GI50 (KM12): 1 µM | GI50 [2]: 1 µM | GI50 (IGROV-1): 1 µM | GI50 (T47D): 5 µM | GI50 (SK-MEL-5): 1 µM | GI50 (A549): 1 µM | GI50 [3]: 1 µM | GI50 (HCC 2998): 1 µM | GI50 (NCI-H23): 1 µM | GI50 (SK-MEL-2): 1 µM | GI50 (TK-10): 1 µM | GI50 (BT-549): 3.1 µM | GI50 (NCI-H226): 1 µM | GI50 (UACC-62): 1 µM | GI50 (LOX IMVI): 1 µM | GI50 (SNB-75): 1 µM | GI50 (SR): 1 µM | GI50 (RXF 393): 1 µM | GI50 (U-251): 1 µM | GI50 (SK-OV-3): 1 µM | GI50 (HT-29): 1 µM | GI50 (OVCAR-5): 1 µM | GI50 (MCF7): 3.7 µM | GI50 (OVCAR-8): 1 µM | GI50 (MDA-MB-468): 2.4 µM | GI50 (MOLT-4): 1 µM | GI50 (CCRF-CEM): 1 µM | GI50 (UACC-257): 1 µM | GI50 (HOP-92): 1 µM | GI50 (MDA-MB-231): 3.9 µM | GI50 (HL-60(TB)): 1 µM | GI50 (SF-539): 1 µM | GI50 (SF-295): 1 µM | GI50 (M14): 1 µM | GI50 (MDA-MB-435): 1 µM | GI50 (COLO 205): 1 µM | GI50 (OVCAR-3): 1 µM | GI50 (NCI-H460): 1 µM | GI50 (ACHN): 1 µM | GI50 (SN12C): 1 µM | GI50 (CAKI-1): 1 µM | GI50 (SW-620): 1 µM | GI50 (PC-3): 1 µM | GI50 (RPMI-8226): 1 µM | GI50 (A498): 1 µM | GI50 (SF-268): 1 µM | GI50 (786-0): 1 µM | GI50 [4]: 4 µM

C[C@]12CC[C@@H]3c4cc([N+](=O)[O-])c(O)cc4CC[C@H]3[C@@H]1CC[C@@H]2NS(=O)(=O)c1cccc(Br)c1
IC50 (Steryl-sulfatase [5]): 0.05 µM

CC(C)(C)c1ccc(S(=O)(=O)N[C@H]2CC[C@H]3[C@@H]4CCc5cc(O)c([N+](=O)[O-])cc5[C@H]4CC[C@]23C)cc1
IC50 (Steryl-sulfatase [5]): 0.081 µM

C[C@]12CC[C@@H]3c4ccc(O)c(Br)c4CC[C@H]3[C@@H]1CC[C@@H]2NS(=O)(=O)c1cccc(C(F)(F)F)c1
IC50 (Steryl-sulfatase [5]): 0.049 µM

C[C@]12CC[C@@H]3c4cc([N+](=O)[O-])c(O)cc4CC[C@H]3[C@@H]1CC[C@@H]2NS(=O)(=O)c1cccc(C(F)(F)F)c1
IC50 (Steryl-sulfatase [5]): 0.067 µM
